According to ChEMBL document CHEMBL1165965, “Synthesis and structure-activity relationships of 1,2,3,4-tetrahydropyrido[2,3-b]pyrazines as potent and selective inhibitors of the anaplastic lymphoma kinase” (Bioorg Med Chem, 2010):

Legend:
[1] = molecular target: Insulin receptor (Homo sapiens) (UniProt P06213); test: Inhibition of INSR at 1 uM
In short: (§1)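 Single-concentration screen on the Ambit KINOMEscan platform, run against a panel of 250–400 kinases. Per-kinase inhibition was also summarized as S(90), the fraction of kinases inhibited by more than 90%.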

[2] = molecular target: T1, Ephrin type-A receptor 1 (Homo sapiens) (UniProt P21709); test: Inhibition of EPHA1 at 1 uM
T1 sequence (whole entry): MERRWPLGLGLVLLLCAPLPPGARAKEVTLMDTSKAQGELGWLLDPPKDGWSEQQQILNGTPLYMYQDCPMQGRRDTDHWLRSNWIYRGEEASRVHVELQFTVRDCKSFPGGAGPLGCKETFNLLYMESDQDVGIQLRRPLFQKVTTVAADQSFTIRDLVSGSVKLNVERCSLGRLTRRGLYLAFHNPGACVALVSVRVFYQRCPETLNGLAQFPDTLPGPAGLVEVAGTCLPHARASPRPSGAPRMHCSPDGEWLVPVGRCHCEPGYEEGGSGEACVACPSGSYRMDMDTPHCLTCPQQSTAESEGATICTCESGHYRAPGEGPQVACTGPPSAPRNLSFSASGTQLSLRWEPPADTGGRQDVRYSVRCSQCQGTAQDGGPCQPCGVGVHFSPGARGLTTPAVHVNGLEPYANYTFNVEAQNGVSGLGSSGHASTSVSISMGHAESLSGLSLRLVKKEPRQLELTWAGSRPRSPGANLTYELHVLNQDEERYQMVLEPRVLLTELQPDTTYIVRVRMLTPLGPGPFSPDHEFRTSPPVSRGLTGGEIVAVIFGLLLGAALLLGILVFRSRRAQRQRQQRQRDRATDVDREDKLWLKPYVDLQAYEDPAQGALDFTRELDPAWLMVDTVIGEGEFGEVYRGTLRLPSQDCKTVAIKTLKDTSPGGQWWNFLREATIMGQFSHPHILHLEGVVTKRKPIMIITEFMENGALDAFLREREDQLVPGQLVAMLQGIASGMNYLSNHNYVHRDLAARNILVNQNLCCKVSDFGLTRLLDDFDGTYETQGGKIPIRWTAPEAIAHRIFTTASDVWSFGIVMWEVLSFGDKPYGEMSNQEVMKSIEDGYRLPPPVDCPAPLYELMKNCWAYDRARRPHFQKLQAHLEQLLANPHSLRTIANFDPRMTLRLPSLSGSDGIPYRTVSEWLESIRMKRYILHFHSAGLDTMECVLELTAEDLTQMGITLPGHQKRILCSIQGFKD
In short: (§2)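 Single-concentration screen using Ambit Bioscience KINOMEscan technology across a panel of 250–400 kinases. Per-kinase inhibition from this screen was summarized as S(90), the fraction of kinases inhibited by more than 90%.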

[3] = molecular target: T2, Uncharacterized serine/threonine-protein kinase SBK3 (Homo sapiens) (UniProt P0C264); test: Inhibition of SgK110 at 1 uM
T2 sequence (whole entry): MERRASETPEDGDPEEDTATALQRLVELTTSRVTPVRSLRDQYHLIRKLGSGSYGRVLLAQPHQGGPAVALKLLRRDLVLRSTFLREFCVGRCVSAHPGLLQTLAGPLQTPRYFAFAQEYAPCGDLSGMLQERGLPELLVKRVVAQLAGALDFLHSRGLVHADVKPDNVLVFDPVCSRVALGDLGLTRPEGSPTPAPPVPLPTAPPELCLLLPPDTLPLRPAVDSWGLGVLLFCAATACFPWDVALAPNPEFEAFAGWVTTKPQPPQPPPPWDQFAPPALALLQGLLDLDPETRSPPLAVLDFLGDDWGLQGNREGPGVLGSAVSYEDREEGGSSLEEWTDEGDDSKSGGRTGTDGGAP

[4] = molecular target: Death-associated protein kinase 3 (Homo sapiens) (UniProt O43293); test: Inhibition of DAPK3 at 1 uM; in short: as §2
Chain of Death-associated protein kinase 3 (Homo sapiens) (O43293 whole entry, looked up): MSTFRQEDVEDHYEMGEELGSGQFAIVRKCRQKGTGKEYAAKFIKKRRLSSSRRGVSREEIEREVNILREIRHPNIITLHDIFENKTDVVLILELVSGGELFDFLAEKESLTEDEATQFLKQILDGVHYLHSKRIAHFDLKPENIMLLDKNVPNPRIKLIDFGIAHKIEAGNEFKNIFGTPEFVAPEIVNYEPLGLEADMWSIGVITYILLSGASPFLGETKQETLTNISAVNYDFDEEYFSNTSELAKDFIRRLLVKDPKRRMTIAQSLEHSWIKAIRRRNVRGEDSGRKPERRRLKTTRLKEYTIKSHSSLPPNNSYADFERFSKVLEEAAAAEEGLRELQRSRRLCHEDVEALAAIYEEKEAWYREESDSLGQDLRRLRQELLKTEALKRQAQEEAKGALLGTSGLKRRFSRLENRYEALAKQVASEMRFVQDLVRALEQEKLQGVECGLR

[5] = molecular target: T3, Tyrosine-protein kinase Tec (Homo sapiens) (UniProt P42680); test: Inhibition of TEC at 1 uM
T3 sequence (whole entry): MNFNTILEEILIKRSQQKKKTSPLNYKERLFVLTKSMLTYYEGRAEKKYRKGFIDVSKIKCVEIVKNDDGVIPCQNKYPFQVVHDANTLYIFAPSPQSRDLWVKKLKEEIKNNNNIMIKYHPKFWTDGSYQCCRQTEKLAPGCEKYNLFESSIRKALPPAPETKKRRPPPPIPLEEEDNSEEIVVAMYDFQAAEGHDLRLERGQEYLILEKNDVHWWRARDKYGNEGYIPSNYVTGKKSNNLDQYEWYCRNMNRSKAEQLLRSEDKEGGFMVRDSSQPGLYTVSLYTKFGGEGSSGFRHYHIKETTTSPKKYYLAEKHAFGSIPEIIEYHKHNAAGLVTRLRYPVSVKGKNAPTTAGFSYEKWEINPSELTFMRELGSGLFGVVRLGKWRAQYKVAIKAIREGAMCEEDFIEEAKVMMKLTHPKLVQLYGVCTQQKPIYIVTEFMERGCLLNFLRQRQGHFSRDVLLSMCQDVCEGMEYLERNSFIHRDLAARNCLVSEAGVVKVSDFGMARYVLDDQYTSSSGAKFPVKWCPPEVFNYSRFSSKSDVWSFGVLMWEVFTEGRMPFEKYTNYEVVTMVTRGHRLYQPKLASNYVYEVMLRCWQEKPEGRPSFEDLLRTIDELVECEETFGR

[6] = molecular target: T4, Serine/threonine-protein kinase STK11 (Homo sapiens) (UniProt Q15831); test: Inhibition of LKB1 at 1 uM; in short: as §1
T4 sequence (whole entry): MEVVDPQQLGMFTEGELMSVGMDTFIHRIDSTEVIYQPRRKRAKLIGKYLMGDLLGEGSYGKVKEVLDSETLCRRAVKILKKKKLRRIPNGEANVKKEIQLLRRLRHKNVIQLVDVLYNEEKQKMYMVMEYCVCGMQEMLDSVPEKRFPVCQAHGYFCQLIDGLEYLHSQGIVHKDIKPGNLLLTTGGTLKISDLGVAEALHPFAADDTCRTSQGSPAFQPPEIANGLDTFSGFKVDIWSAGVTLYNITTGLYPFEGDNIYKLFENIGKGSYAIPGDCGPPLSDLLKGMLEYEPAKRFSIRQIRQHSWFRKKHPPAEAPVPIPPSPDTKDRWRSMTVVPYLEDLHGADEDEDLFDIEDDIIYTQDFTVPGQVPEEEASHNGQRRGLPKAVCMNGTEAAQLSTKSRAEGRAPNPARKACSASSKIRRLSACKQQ

[7] = molecular target: Serine/threonine-protein kinase 35 (Homo sapiens) (UniProt Q8TDR2); test: Inhibition of STK35 at 1 uM
Chain of Serine/threonine-protein kinase 35 (Homo sapiens) (Q8TDR2 whole entry, the tested form may be a part): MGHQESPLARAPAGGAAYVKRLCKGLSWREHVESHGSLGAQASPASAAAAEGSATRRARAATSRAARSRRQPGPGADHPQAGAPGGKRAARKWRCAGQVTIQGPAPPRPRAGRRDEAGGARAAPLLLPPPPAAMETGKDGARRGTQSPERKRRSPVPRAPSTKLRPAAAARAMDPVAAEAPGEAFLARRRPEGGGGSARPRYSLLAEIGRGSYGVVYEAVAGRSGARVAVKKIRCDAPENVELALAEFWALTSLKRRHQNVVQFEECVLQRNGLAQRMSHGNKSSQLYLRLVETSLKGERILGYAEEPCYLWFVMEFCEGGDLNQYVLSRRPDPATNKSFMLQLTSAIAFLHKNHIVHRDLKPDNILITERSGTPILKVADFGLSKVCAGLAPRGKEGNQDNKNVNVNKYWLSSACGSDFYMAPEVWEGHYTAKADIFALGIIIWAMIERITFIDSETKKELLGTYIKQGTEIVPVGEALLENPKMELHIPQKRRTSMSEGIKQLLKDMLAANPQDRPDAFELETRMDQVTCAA

[8] = molecular target: Epithelial discoidin domain-containing receptor 1 (Homo sapiens) (UniProt Q08345); test: Inhibition of DDR1 at 1 uM; in short: as §2
Chain of Epithelial discoidin domain-containing receptor 1 (Homo sapiens) (Q08345 whole entry, the tested form may be a part): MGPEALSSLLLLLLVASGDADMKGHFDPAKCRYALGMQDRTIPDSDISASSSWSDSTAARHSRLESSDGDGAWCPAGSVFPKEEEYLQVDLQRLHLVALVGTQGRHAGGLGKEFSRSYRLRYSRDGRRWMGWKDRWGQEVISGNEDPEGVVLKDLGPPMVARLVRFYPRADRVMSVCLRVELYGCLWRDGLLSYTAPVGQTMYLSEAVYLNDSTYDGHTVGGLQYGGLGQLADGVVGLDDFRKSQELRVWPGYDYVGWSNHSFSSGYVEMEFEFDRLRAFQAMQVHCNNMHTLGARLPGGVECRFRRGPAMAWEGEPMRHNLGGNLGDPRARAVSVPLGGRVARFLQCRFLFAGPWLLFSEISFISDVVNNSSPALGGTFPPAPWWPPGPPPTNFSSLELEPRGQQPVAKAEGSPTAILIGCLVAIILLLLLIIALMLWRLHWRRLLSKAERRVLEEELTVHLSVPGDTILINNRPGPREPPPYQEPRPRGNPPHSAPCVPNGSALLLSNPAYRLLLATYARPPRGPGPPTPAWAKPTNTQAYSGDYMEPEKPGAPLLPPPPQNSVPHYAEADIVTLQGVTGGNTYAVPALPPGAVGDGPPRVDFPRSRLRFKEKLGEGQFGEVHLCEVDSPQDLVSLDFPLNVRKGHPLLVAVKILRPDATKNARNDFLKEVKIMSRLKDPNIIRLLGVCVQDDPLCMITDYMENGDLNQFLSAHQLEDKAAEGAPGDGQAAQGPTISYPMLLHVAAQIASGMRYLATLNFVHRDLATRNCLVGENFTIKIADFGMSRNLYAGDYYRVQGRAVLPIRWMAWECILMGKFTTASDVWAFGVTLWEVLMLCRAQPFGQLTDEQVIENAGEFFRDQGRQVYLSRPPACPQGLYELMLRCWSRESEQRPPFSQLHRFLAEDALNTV

Chain of Insulin receptor (Homo sapiens) (P06213 28-758 limits assumed): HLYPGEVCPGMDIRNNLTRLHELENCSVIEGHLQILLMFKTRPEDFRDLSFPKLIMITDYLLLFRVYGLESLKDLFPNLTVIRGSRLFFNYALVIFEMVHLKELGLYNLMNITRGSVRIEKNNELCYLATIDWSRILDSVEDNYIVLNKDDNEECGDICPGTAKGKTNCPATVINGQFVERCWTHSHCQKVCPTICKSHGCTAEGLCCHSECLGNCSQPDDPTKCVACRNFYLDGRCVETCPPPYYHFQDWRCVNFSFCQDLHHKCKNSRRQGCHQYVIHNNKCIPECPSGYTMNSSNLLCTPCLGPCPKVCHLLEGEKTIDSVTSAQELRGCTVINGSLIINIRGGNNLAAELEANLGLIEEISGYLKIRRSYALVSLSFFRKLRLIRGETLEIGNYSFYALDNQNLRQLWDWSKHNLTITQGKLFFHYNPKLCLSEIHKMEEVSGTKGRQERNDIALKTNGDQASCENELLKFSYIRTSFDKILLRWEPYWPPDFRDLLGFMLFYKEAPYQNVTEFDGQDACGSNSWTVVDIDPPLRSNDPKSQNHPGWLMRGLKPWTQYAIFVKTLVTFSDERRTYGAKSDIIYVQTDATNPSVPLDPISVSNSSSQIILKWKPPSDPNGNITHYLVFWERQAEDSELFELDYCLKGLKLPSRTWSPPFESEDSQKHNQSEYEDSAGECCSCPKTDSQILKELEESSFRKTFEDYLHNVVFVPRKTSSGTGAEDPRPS
Chain of Insulin receptor (Homo sapiens) (P06213 763-1382 limits assumed): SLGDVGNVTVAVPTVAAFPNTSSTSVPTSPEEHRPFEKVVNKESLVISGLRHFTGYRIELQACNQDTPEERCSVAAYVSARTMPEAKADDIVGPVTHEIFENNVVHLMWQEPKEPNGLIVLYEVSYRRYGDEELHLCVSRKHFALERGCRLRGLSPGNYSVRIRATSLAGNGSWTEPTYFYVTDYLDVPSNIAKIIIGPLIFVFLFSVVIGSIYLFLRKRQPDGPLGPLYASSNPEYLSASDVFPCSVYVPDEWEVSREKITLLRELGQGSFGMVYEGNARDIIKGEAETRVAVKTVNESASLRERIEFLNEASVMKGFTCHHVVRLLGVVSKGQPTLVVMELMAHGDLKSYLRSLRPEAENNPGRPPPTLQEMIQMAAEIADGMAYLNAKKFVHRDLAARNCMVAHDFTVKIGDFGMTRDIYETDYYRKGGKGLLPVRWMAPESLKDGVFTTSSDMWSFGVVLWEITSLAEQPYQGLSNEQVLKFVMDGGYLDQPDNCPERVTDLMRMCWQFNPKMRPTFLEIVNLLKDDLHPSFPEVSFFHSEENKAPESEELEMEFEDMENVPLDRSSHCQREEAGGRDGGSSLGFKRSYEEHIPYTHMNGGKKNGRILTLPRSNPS

| Structure (SMILES) | inhibition [1] [%] | inhibition [2] [%] | inhibition [3] [%] | inhibition [5] [%] | inhibition [6] [%] | inhibition [7] [%] | inhibition [8] [%] | inhibition [4] [%] |
| --- | --- | --- | --- | --- | --- | --- | --- | --- |
| CN1CCN(c2ccc(-c3cnc4c(c3)N(Cc3cc(F)ccc3F)CCN4)cn2)CC1 | < 50 | 62.1 | < 50 | < 50 | < 50 | < 50 | < 50 | < 50 |
| CN1CCN(c2ccc(-c3cnc4c(c3)N(Cc3cc(Cl)ccc3Cl)CCN4)cn2)CC1 | < 50 | < 50 | < 50 | < 50 | < 50 | < 50 | < 50 | < 50 |
| COC1CCN(C(=O)c2ccc(-c3cnc4c(c3)N(Cc3cc(Cl)ccc3C(F)(F)F)CCN4)cc2)CC1 | < 50 | < 50 |  |  | < 50 |  | < 50 | < 50 |
| CN1CCN(c2ccc(-c3cnc4c(c3)N(Cc3c(F)ccc(F)c3Cl)CCN4)cn2)CC1 | < 50 | < 50 | < 50 | < 50 | < 50 | < 50 | < 50 | < 50 |
| O=C(c1ccc(-c2cnc3c(c2)N(Cc2cc(Cl)ccc2C(F)(F)F)CCN3)cc1)N1CCC(N2CCCC2)CC1 | < 50 | 81 |  |  | < 50 |  | 84 | < 50 |

Second part, led by results:

| inhibition [1] [%] | inhibition [2] [%] | inhibition [3] [%] | inhibition [5] [%] | inhibition [6] [%] | inhibition [7] [%] | inhibition [8] [%] | Structure (SMILES) | inhibition [4] [%] |
| --- | --- | --- | --- | --- | --- | --- | --- | --- |
| < 50 | < 50 | 71 | < 50 | < 50 | < 50 | < 50 | CC(=O)N1CCN(c2cc(-c3cnc4c(c3)N(Cc3cc(Cl)ccc3C(F)(F)F)CCN4)ccn2)CC1 | < 50 |
| < 50 | < 50 |  |  | < 50 |  | < 50 | O=C(O)c1ccc(-c2cnc3c(c2)N(Cc2cc(Cl)ccc2C(F)(F)F)CCN3)cc1 | < 50 |
| < 50 | < 50 |  |  | < 50 |  | < 50 | O=C(c1ccc(-c2cnc3c(c2)N(Cc2cc(Cl)ccc2C(F)(F)F)CCN3)cc1)N1CCCCC1 | < 50 |
| < 50 | < 50 | < 50 | < 50 | < 50 | < 50 | < 50 | CN1CCN(c2ccc(-c3cnc4c(c3)N(Cc3cc(Cl)ccc3C(F)(F)F)CCN4)cn2)CC1 | < 50 |
| < 50 | < 50 | 96 | < 50 | < 50 | < 50 | 96 | FC(F)(F)c1ccc(Cl)cc1CN1CCNc2ncc(-c3ccnc(N4CCNCC4)c3)cc21 | < 50 |
